≈ marks a conversion by molar mass, not a printed value.
Key:
[1] = test system: Mus musculus; assay: Cmax in C57/BL6 mouse at 20 mg/kg, po measured up to 24 hrs post dose by LC-MS/MS analysis; assay type: ADME, organism-based; design: dose 20 mg/kg, route oral; details: in vivo
In short: (§1)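 Male mice, 3 per route, not fasted, free access to water. Oral dose given as aqueous suspension in 0.5% (w/v) hydroxypropyl methylcellulose with 0.4% (v/v) Tween 80. Blood drawn into heparinised tubes at 0.5, 1, 3, 5, 8, 12 and 24 h, kept below -15 °C, protein-precipitated with ice-cold acetonitrile. Quantified by LC-MS/MS against standards made in drug-free mouse blood.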

[2] = test system: Liver; assay: Metabolic stability in mouse liver microsomes assessed as compound remaining at 0.1 uM after 30 mins by LC-MS/MS analysis; assay type: ADME, microsome; details: 0.5 h
In short: (§2)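 Compound at 0.1 μM incubated in duplicate with mouse, rat or pooled human liver microsomes (0.4 mg/mL) at 37 °C. Run with and without 1 mM NADPH, sampled at predetermined time points.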

[3] = test system: Mycobacterium tuberculosis; assay: Antibacterial activity against Mycobacterium tuberculosis H37RvMA grown in GAST/Fe medium measured 7 to 14 days post inoculation by broth microdilution method; assay type: functional
In short: (§3)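 H37RvMa grown to OD600 0.6–0.7, diluted 1:100 in GAST/Fe. Compounds two-fold serially diluted from a top concentration of 640 μM, in duplicate. Incubated at 37 °C with humidification.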

[4] = test system: Mycobacterium tuberculosis; assay: Antibacterial activity against Mycobacterium tuberculosis H37Rv grown in middlebrook 7H9 medium measured on day 7 and 14 by MABA assay; assay type: functional; details: 168 h
[5] = test system: Mycobacterium tuberculosis; assay: Antibacterial activity against Mycobacterium tuberculosis […] SAWC3385 grown in middlebrook 7H9 medium measured on day 7 and 14 by MABA assay; assay type: functional; details: 168 h
In short: (§4)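 Clinical M. tuberculosis strains tested by broth microdilution in 7H9 medium. On days 7 and 14, Alamar Blue added and plates reincubated 24 h at 37 °C. Colour read by eye (blue means no growth, pink means growth). MIC90 is the lowest concentration with no colour change.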

[6] = test system: Vero; assay: Cytotoxicity against African green monkey Vero cells assessed as reduction in cell viability by MTT assay; assay type: cell-based; details: Chlorocebus sabaeus
In short: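 MTT assay in Vero cells, samples in triplicate on one occasion. Stocks at 20 mg/mL in DMSO, diluted in complete medium as 10-fold serial dilutions over 6 concentrations. Emetine used as reference. IC50 derived by non-linear dose-response curve fitting.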

[7] = test system: Mus musculus; assay: Apparent elimination half life in C57/BL6 mouse at 20 mg/kg, po measured up to 24 hrs post dose by LC-MS/MS analysis; assay type: ADME, organism-based; details: in vivo; in short: as §1
[8] = Kinetic solubility of the compound in pH 7.4 solution at 10 to 220 uM after 2 hrs by shake flask method; assay type: physicochemical; details: buffer, pH 7.4, 2 h, 220 µM
[9] = test system: Mycobacterium tuberculosis; assay: Antibacterial activity against Mycobacterium tuberculosis […] SAWC1125 grown in middlebrook 7H9 medium measured on day 7 and 14 by MABA assay; assay type: functional; details: 168 h; in short: as §4
[10] = test system: Plasma; assay: Fraction unbound in human plasma at 5 uM pre-incubated for 1 hr by ultra-centrifugation and LC-MS/MS method; assay type: ADME, cell-free
In short: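 Pooled human plasma spiked to 5 μM and pre-incubated 1 h at 37 °C. Duplicate aliquots ultracentrifuged 4 h at 37 °C; an unspun aliquot served as the total sample. Analyte measured by LC-MS/MS.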

[11] = test system: Mus musculus; assay: AUC (0 to infinity) in C57/BL6 mouse at 20 mg/kg, po measured up to 24 hrs post dose by LC-MS/MS analysis; assay type: ADME, organism-based; design: dose 20 mg/kg, route oral, time infinity; details: in vivo; in short: as §1
[12] = test system: Mus musculus; assay: Volume of distribution in C57/BL6 mouse at 5 mg/kg, iv measured up to 24 hrs post dose by LC-MS/MS analysis; assay type: ADME, organism-based; details: in vivo
In short: (§5)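 Male mice, 3 animals, not fasted, given an IV bolus in 10% DMSO, 50% propylene glycol/ethanol (4:1) and 40% polyethylene glycol or water. Blood sampled into heparinised tubes at 0.17, 0.5, 1, 3, 5, 8, 12 and 24 h, stored frozen, precipitated with ice-cold acetonitrile. Measured by LC-MS/MS with internal standards against blood-matrix calibration standards.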

[13] = test system: Mus musculus; assay: AUC (0 to infinity) in C57/BL6 mouse at 5 mg/kg, iv measured up to 24 hrs post dose by LC-MS/MS analysis; assay type: ADME, organism-based; design: dose 5 mg/kg, route intravenous, time infinity; details: in vivo; in short: as §5
[14] = test system: Mycobacterium tuberculosis; assay: Antibacterial activity against Mycobacterium tuberculosis […] SAWC3906 grown in middlebrook 7H9 medium measured on day 7 and 14 by MABA assay; assay type: functional; details: 168 h; in short: as §4
[15] = test system: Mycobacterium tuberculosis; assay: Antibacterial activity against Mycobacterium tuberculosis […] SAWC3200 grown in middlebrook 7H9 medium measured on day 7 and 14 by MABA assay; assay type: functional; details: 168 h; in short: as §4
[16] = test system: Mus musculus; assay: Apparent elimination half life in C57/BL6 mouse at 5 mg/kg, iv measured up to 24 hrs post dose by LC-MS/MS analysis; assay type: ADME, organism-based; details: in vivo; in short: as §5
[17] = test system: Mycobacterium tuberculosis; assay: Antibacterial activity against Mycobacterium tuberculosis […] SAWC3388 grown in middlebrook 7H9 medium measured on day 7 and 14 by MABA assay; assay type: functional; details: 168 h; in short: as §4
[18] = test system: Liver; assay: Metabolic stability in rat liver microsomes assessed as compound remaining at 0.1 uM after 30 mins by LC-MS/MS analysis; assay type: ADME, microsome; details: 0.5 h; in short: as §2
[19] = test system: Mus musculus; assay: Oral bioavailability in C57/BL6 mouse at 20 mg/kg measured up to 24 hrs post dose by LC-MS/MS analysis; assay type: ADME, organism-based; details: in vivo; in short: as §1
[20] = Kinetic solubility of the compound in fasted-state simulated intestinal fluid at 10 to 220 uM at pH 6.5 after 2 hrs by shake flask method; assay type: physicochemical; details: read-out: Kinetic_solubility
In short: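 Miniaturised shake flask. 10 mM DMSO stocks spiked 1:50 into duplicate FaSSIF (pH 6.5), 2% final DMSO. Shaken 2 h at 25 °C, filtered, analysed by HPLC-DAD against calibration standards (10–220 μM).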

[21] = test system: Mycobacterium tuberculosis; assay: Antibacterial activity against Mycobacterium tuberculosis H37RvMA grown in 7H9/ADC medium measured 7 to 14 days post inoculation by broth microdilution method; assay type: functional
[22] = Lipophilicity, log P of the compound at 100 uM at pH 7.4 after 3 hrs by shake-flask method; assay type: physicochemical; details: buffer
In short: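 Shake-flask method run in triplicate. A 10 mM stock was spiked into a 1:1 mixture of phosphate buffer (pH 7.4) and n-octanol, then shaken at 1500 rpm on an orbital shaker for 3 h at room temperature.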

[23] = test system: Liver; assay: Metabolic stability in human liver microsomes assessed as compound remaining at 0.1 uM after 30 mins by LC-MS/MS analysis; assay type: ADME, microsome; details: 0.5 h; in short: as §2
[24] = test system: Mycobacterium tuberculosis; assay: Antibacterial activity against Mycobacterium tuberculosis […] SAWC3933 grown in middlebrook 7H9 medium measured on day 7 and 14 by MABA assay; assay type: functional; details: 168 h; in short: as §4
[25] = test system: Mus musculus; assay: Tmax in C57/BL6 mouse at 20 mg/kg, po measured up to 24 hrs post dose by LC-MS/MS analysis; assay type: ADME, organism-based; details: in vivo; in short: as §1
[26] = test system: Mycobacterium tuberculosis; assay: Antibacterial activity against wild type Mycobacterium tuberculosis H37Rv grown in GAST/Fe medium measured on day 14 post inoculation by broth microdilution method; assay type: functional; details: 336 h; in short: as §3
[27] = test system: Liver; assay: Drug metabolism in BALB mouse liver microsomes assessed as N-demethylation on LHS at 10 uM after 1 hr by LC-MS/MS analysis; assay type: ADME, microsome
In short: (§6)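 Incubation at 37 °C for 1 h with shaking in 100 mM phosphate buffer pH 7.4, 1 mg/ml microsomes, 5 mM MgCl2 and 1 mM NADPH. Ice-cold acetonitrile precipitation, filtration, then LC-MS/MS. Controls: unincubated sample, and samples lacking NADPH or lacking microsomes; propranolol 10 μM as positive control. Metabolites found by comparing T60 with T0 and no-NADPH chromatograms, with product ion spectra of [M+H]+ compared against parent and synthetic standards where available.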

[28] = test system: Liver; assay: Drug metabolism in BALB mouse liver microsomes assessed as cleavage of amide bound on RHS at 10 uM after 1 hr by LC-MS/MS analysis; assay type: ADME, microsome; in short: as §6

Compound | Cmax [1] [nM] | Stability [2] [%] | MIC99 [3] [µM] | MIC90 [4] [µM] | MIC90 [5] [µM] | IC50 [6] [µM] | betat1/2(app) [7] [h] | Kinetic_solubility [8] [µM] | MIC90 [9] [µM] | Fu [10] [%] | AUC [11] [µM·min] | Vd [12] [L/kg] | AUC [13] [µM·min] | betat1/2(app) [16] [h] | Stability [18] [%] | F [19] [%] | solubility kinetic at 2 h [20] [µM] | MIC99 [21] [µM] | logD at 3 h, 100 µM [22] | Stability [23] [%] | other results
CN1CCN(c2ccc(NC(=O)c3cc(N(C)Cc4ccc(C(F)(F)F)cc4)ncn3)cc2)CC1 | 420 | 21 | 1.25 (≈ 0.606 µg/mL) | 1.25 to 2.5 (≈ 0.606 to 1.21 µg/mL) | 1.25 (≈ 0.606 µg/mL) | 161 | 15.8 | < 5 | 2.5 to 5 (≈ 1.21 to 2.42 µg/mL) | 0.14 | 564 | 21.8 | 540 | 10.3 | 37 | 26 | 150 (≈ 72.7 µg/mL) | 3.13 (≈ 1.52 µg/mL) | 5 | 57 | MIC90 [14]: 0.31 to 0.63 µM (≈ 0.15 to 0.305 µg/mL); MIC90 [15]: 1.25 µM (≈ 0.606 µg/mL); MIC90 [17]: 1.25 to 2.5 µM (≈ 0.606 to 1.21 µg/mL); MIC90 [24]: 1.25 to 2.5 µM (≈ 0.606 to 1.21 µg/mL)
CN(Cc1ccc(F)cc1)c1cc(C(=O)Nc2nncs2)ncn1 | 2580 | 74 | 4.7 (≈ 1.62 µg/mL) | 2.5 (≈ 0.861 µg/mL) | < 0.08 | 21.9 | 4.4 | 128 | < 0.08 | 0.01 | 1022 | 4.8 | 1329 | 5.1 | 65 | 19 | < 5 | 12.5 (≈ 4.3 µg/mL) | 2 | 67 | MIC90 [14]: < 0.08 µM; MIC90 [15]: < 0.08 µM; Tmax [25]: 1 h; MIC90 [17]: 0.15 µM (≈ 0.0517 µg/mL); MIC99 [26]: 5 µM (≈ 1.72 µg/mL); MIC90 [24]: 0.625 µM (≈ 0.215 µg/mL); Drug metabolism [27]: Metabolite_Detected; Drug metabolism [28]: Metabolite_Detected
CN(Cc1ccc(C(F)(F)F)cc1)c1cc(C(=O)Nc2ccccc2)ncn1 | 2200 | 60 | 5 (≈ 1.93 µg/mL) |  |  | 258 | 8.7 | < 5 |  | 0.11 | 1334 | 4.3 | 1224 | 4.6 | 87 | 28 | 5 (≈ 1.93 µg/mL) | 5 (≈ 1.93 µg/mL) | 5 | 55 | Tmax [25]: 1 h; Drug metabolism [27]: Metabolite_Detected; Drug metabolism [28]: Metabolite_Detected

From ChEMBL document CHEMBL4028901, “Novel Antitubercular 6-Dialkylaminopyrimidine Carboxamides from Phenotypic Whole-Cell High Throughput Screening of a SoftFocus Library: Structure-Activity Relationship and Target Identification Studies” (J Med Chem, 2017)
